For assay [1], the system named is NCI-H460. Kind of assay: Cytotoxicity against human NCI-H460 cells incubated for 72 hrs by MTT assay. It counts as functional, cell-based. The method in brief:
(§1)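 Cells kept in RPMI-1640 with 10% FBS plus L-glutamine and HEPES, seeded at 5 × 10^2 to 5 × 10^4 cells/well and left to adhere overnight. Medium was replaced with DMSO stock diluted in medium at eight concentrations, 2−5 wells each. Camptothecin and vehicle served as controls. After 72 h at 37 °C, 5% CO2, viable cells were read by CellTiter 96 AQueous. IC50 came from dose−response curves.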
Background: Tetrazolium dyes change colour on reduction, which living cells bring about.

The next assay relates to Staphylococcus aureus. The assay can be described thus: Antimicrobial activity against methicillin-resistant Staphylococcus aureus isolate 108 incubated for 24 hrs by broth microdilution method. It is filed as functional. The method in brief: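 CLSI broth microdilution on clinical MRSA isolate 108. Overnight trypticase soy broth culture diluted 1:100 in cation-adjusted Mueller-Hinton broth, grown at 37 °C to OD600 0.2, diluted 1:100 again to give 10^6 cfu/mL. Compound in DMSO diluted in medium, tested across a concentration series, 3-6 wells each. Vancomycin positive control. Incubated 24 h at 37 °C. MIC = lowest concentration preventing visible growth.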
(In general: In broth dilution the organism is exposed to a series of concentrations in liquid medium.)

In another assay the test system is PC-3. Kind of assay: Cytotoxicity against human PC3 cells incubated for 72 hrs by MTT assay. It counts as functional, cell-based. The method in brief: as §1
The test system of another assay is M14. Kind of assay: Cytotoxicity against human M14 cells incubated for 72 hrs by MTT assay. It is filed as functional, cell-based. The method in brief:
as §1

Assay [2] has as its system NCI-H460. Kind of assay: Induction of membrane disruption in human NCI-H460 cells at 3 yo 5 fold cytotoxic IC50 level by LDH release assay. It counts as functional, cell-based. The method in brief:
(§2)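 NCI-H460 cells were plated at 1 × 10^4 cells/well in RPMI-1640 with 10% fetal calf serum and attached overnight. Compound or DMSO vehicle was added and incubated 24 or 72 h. Supernatant LDH was measured with the CytoTox 96 kit, absorbance at 490 nm, with kit lysis solution as positive control.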
(In general: LDH leaks from cells whose membrane has failed.)

Assay [3] relates to NCI-H460. The assay can be described thus: Induction of apoptosis in human NCI-H460 cells assessed as caspase 3/7 activation at 26.1uM. It is filed as functional, cell-based. The method in brief:
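NCI-H460 cells were plated at 1 × 10^4 cells/well in RPMI-1640 with 10% fetal calf serum and attached overnight. Compound or DMSO vehicle was added and incubated 24 or 72 h. Caspase 3/7 activity was read by Caspase-Glo 3/7 luminescence, with camptothecin 10 μg/mL as positive control. A result counted as active when caspase exceeded background plus two SD of the negative control without LDH release.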

In assay [4] the test system is NCI-H460. The assay can be described thus: Induction of membrane disruption in human NCI-H460 cells at 20 uM by LDH release assay. It is filed as functional, cell-based. The method in brief: as §2
The mark [5] stands for this setting: Homo sapiens, NCI-H460, 72 h, read-out: IC50.

Converted amounts (≈) assume the structure as drawn. The source made the active and inactive calls.

By IC50 is commonly meant the concentration that inhibits the measured activity by half. What is called MIC is the least concentration at which growth counts as inhibited. Consider `O=C(O)C1=C[C@@H](O)[C@@H]2C[C@H]3[C@H](CCC/C=C\C=C\c4ccccc4)[C@H]4C=C[C@@H]1[C@@H]2[C@H]43` [BEILSCHMIEDIC ACID M], for which, in the assay on NCI-H460 [1] (setting [5]), the IC50 was 8.7 µM. In addition, the MIC against Staphylococcus aureus (isolate 108, 24 h) stood at 12 µg/mL (≈ 29.8 µM). The result with PC-3, with M14 and with NCI-H460 [2] was inactive. Also, in the assay on NCI-H460 [3], the outcome was Active.

For the compound `O=C(O)C1=C[C@@H](O)[C@@H]2C[C@H]3[C@H](CCCC4C=CC(c5ccccc5)OO4)[C@H]4C=C[C@@H]1[C@@H]2[C@H]43` (stereo not given in full) [BEILSCHMIEDIC ACID N], the IC50 with NCI-H460 [1] (setting [5]) turned out to be 19 µM. Also, in the assay with Staphylococcus aureus (isolate 108, 24 h), inhibition of growth (MIC) required 13 µg/mL (≈ 29.9 µM). The result in the assay with PC-3 and in the assay with M14 was inactive.

Regarding `O=C(O)C1=C[C@@H](O)[C@@H]2C[C@H]3[C@H](C/C=C/C=C/c4ccccc4)[C@H]4C=C[C@@H]1[C@@H]2[C@H]43` [BEILSCHMIEDIC ACID L], the 50% inhibitory concentration (IC50) with NCI-H460 [1] (setting [5]) was 4.4 µM. In the assay on Staphylococcus aureus (isolate 108, 24 h), this compound gave an MIC of 11 µg/mL (≈ 29.4 µM). Further, the result with PC-3, in the assay on M14 and with NCI-H460 [2] was inactive.

On to `CCCCCCCC[C@@H]1[C@H]2C=C[C@H]3C(C(=O)O)=C[C@@H](O)[C@@H]4C[C@@H]1[C@@H]2[C@H]43` [BEILSCHMIEDIC ACID C], for which the IC50 result with NCI-H460 [1] (nci-h460) is “Not Active”. Besides, the MIC entry in the assay on Staphylococcus aureus was “inactive”. Moreover, the outcome with PC-3, in the assay on M14 and in the assay with NCI-H460 [4] was inactive.

Take `CCCCCCCC[C@@H]1[C@H]2C=C[C@H]3C(C(=O)O)=C[C@H](O)[C@@H]4C[C@@H]1[C@@H]2[C@H]43` [BEILSCHMIEDIC ACID A]: the IC50 in the assay with NCI-H460 [1] (setting [5]) is 6.1 µM. Inhibition of growth in the assay with Staphylococcus aureus (isolate 108, 24 h) (MIC) required 10 µg/mL (≈ 29 µM). Moreover, the outcome in the assay with PC-3 and with M14 was inactive.

Take `O=C(O)C1=C[C@H](O)[C@@H]2C[C@H]3[C@H](CCC/C=C/C=C/c4ccccc4)[C@H]4C=C[C@@H]1[C@@H]2[C@H]43` [BEILSCHMIEDIC ACID I]: in the assay on NCI-H460 [1] (setting [5]), the IC50 came to 5.5 µM. In the assay on Staphylococcus aureus (isolate 108, 24 h), this compound displayed an MIC of 12 µg/mL (≈ 29.8 µM). For the same compound, the outcome in the assay on PC-3, in the assay on M14 and in the assay with NCI-H460 [2] was inactive.

With `CC[C@@]1(O)C(=O)OCc2c1cc1n(c2=O)Cc2cc3ccccc3nc2-1` [CAMPTOTHECIN], the IC50 in the assay with NCI-H460 [1] (setting [5]) was found to be 0.003 µM.

As to `O=C(O)C1=C[C@@H](O)[C@@H]2C[C@H]3[C@H](CCCc4ccc(-c5ccccc5)o4)[C@H]4C=C[C@@H]1[C@@H]2[C@H]43` [BEILSCHMIEDIC ACID O], the IC50 result with NCI-H460 [1] (nci-h460) is “Not Active”. In addition, in the assay on Staphylococcus aureus (isolate 108, 24 h), it took 13 µg/mL (≈ 31.2 µM) to inhibit growth (MIC). Also, the result in the assay with PC-3, with M14 and in the assay on NCI-H460 [4] was inactive.

Take `O=C(O)C1=C[C@@H](O)[C@@H]2C[C@H]3[C@H](CCCCCc4ccccc4)[C@H]4C=C[C@@H]1[C@@H]2[C@H]43` [BEILSCHMIEDIC ACID K]: in the assay with NCI-H460 [1] (setting [5]), the IC50 was 5.9 µM. Also, 11 µg/mL (≈ 29.1 µM) was the least that counted as inhibitory against Staphylococcus aureus (isolate 108, 24 h) (MIC). Moreover, the result in the assay on PC-3, in the assay with M14 and in the assay with NCI-H460 [2] was inactive.

Take `O=C(O)C1=C[C@@H](O)[C@@H]2C[C@H]3[C@H](CCC/C=C/C=C/c4ccccc4)[C@H]4C=C[C@@H]1[C@@H]2[C@H]43`: the IC50 result in the assay with NCI-H460 [1] (nci-h460) is on record as “Not Active”. The MIC entry with Staphylococcus aureus is “inactive”. Also, the result in the assay on PC-3, in the assay on M14 and in the assay with NCI-H460 [4] was inactive.
